# Compound activity as filed in PubChem.
# N-glyco inh = increase of ERlucT glycosylation luciferase signal, primary screen, N-linked glycosylation inhibitor project, D54 ERlucT cells, luminescence, set 2. reporter increase, % at 12.5 µM. 360,000 tested, 0.23% active. AID 588692, 2011. D54 ERlucT glycosylation luciferase reporter, 24 h; percent of 100 nM tunicamycin response;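 active means mean luciferase reporter signal, scaled so untreated is 0 and the glycosylation-blocking control 100, at or above a set limit in every replicate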;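 further: luciferase carries N-glycosylation sites so blocking glycosylation raises the light; 0% = median of neutral control wells and 100% = median of 100 nM tunicamycin wells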
# Xi reactivation = activators of inactive X chromosome reactivation, primary screen, imaging, XiGFP fibroblasts, GFP high-content imaging, set 2; XiGFP mouse fibroblasts, % GFP-positive cells imaging, 3 d; cells co-treated with 5-aza-dC sensitizer; scaled so ellipticine positive control = 100%; activation, % at 7.58 µM; 360,000 tested, 0.055% active; AID 743238, 2013;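 active means mean normalized replicate activation at least 10% and every replicate at or above 10%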;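 further: 0% = median of on-plate neutral control wells and 100% = ellipticine 6 µM median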
#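 Material: SV40-immortalized XiGFP fibroblast cells, line 68-5-11 | Buffer or medium: DMEM containing 5-aza-dC | Dosing: One concentration, pinned | Times: 3 d treatment, 15 min room-temperature fixation | Controls: Ellipticine 6 µM positive control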
# Vif imaging = HIV Vif self-association inhibitors, primary screen, imaging, HEK293T, single point; HEK293T cells, Vif self-association by quenched fluorescence, 24 h; inhibition, % at 7.49 µM; 340,000 tested, 0.35% active; in the data active means inhibition above about 50%, passing the limit was not always enough
# CaV13 ICDI inh = Primary screen for inhibitors of IQ motif and Ca2+-dependent inactivation inhibitor domain binding in CACNA1D, Förster resonance energy transfer in living cells, …; HEK cells, CFP/YFP FRET ICDI-IQ, plate reader, 10 min; percent FRET-ratio fall versus neutral wells; inhibition, % at 12.3 µM; 340,000 tested, 0.098% active;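 active means mean replicate inhibition of at least 30% and at least 1% of replicates passing that level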;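 further: 0% = median of the neutral control wells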
# GC-B act = human GC-B receptor activators, primary screen, HEK293 GC-B cells, cGMP TR-FRET, EC30 CNP | Atrial natriuretic peptide receptor 2 (Homo sapiens), P20594 | 0% at EC30 CNP, 100% saturating CNP | activation, % at 10 µM | 370,000 tested, 0.11% active | AID 1920062, 2024;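 active means activation at 10 µM reaching about 35% in either raw or pattern-adjusted values, limit read from the data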
# Target sequence (P20594 whole entry, looked up): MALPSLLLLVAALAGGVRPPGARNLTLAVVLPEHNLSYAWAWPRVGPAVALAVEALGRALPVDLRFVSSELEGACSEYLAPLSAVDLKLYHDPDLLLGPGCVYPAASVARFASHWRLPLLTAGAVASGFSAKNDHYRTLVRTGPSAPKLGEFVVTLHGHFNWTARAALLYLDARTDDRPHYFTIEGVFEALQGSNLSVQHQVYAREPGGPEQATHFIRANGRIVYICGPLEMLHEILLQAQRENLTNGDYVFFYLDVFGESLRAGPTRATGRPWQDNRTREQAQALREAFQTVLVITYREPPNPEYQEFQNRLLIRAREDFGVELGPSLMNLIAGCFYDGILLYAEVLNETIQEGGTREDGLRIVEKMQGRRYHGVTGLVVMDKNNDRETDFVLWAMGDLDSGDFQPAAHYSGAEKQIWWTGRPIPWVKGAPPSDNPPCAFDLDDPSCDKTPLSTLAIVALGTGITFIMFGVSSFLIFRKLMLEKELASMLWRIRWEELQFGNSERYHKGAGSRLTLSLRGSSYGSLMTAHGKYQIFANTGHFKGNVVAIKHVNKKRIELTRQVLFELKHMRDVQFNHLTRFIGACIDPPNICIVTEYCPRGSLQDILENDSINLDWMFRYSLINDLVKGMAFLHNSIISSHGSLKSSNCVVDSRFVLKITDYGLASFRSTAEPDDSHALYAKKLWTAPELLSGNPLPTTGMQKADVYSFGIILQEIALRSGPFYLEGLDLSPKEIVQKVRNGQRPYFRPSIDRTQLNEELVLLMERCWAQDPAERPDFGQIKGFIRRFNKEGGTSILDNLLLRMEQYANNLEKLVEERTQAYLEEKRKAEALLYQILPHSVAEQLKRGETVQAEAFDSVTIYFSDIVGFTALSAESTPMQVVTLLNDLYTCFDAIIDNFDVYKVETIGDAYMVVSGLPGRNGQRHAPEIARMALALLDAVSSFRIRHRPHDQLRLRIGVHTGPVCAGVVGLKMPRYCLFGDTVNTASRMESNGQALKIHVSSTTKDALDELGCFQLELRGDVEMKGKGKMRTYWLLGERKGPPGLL
# NPR1 activator = GC-A stimulated cGMP production enhancers – HEK293 GC-A cells, cGMP TR-FRET, EC30 ANP, primary screen; AID 1671463, 2021; 0% at EC30 ANP, 100% saturating ANP; activation, % at 10 µM; 370,000 tested, 0.14% active; in the data active means activation above about 40%
# * hit, by the source's call; nt = no result given. An excerpt weighted towards active compounds, which were near 0.7% of everything screened.
SMILES,N-glyco inh,Xi reactivation,Vif imaging,CaV13 ICDI inh,GC-B act,NPR1 activator
C[C@H]1CN(C)C(=O)c2cccnc2O[C@@H]1CN(C)C,nt,0.3,nt,nt,nt,nt
O=C(c1ccncc1)N1CC2(C1)[C@@H](c1ccccc1)[C@@H](CO)N2C(=O)c1ccncc1,nt,0.0,nt,nt,nt,nt
CCN(CC)CCCNc1nc(C)cc(COC)c1C#N,1.0,0.1,-2.9,44.5*,3.2,2.7
COc1cc(-c2csc(C)n2)ccc1O,0.2,nt,-2.1,0.8,-0.4,0.1
COCC#Cc1ccc2c(c1)O[C@@H](CN(C)CC1CCOCC1)[C@H](C)CN([C@@H](C)CO)S2(=O)=O,nt,-0.3,nt,nt,nt,nt
COc1ccccc1CNC(=O)CSC1=NCCS1,0.6,0.0,58.3*,-4.5,0.2,0.4
Cc1ccc2nc(Cl)c(/C=C/C(=O)c3ccco3)cc2c1,42.4*,0.0,-12.3,-21.2,-18.3,-14.0
O=C(CCN1CCOCC1)c1ccccc1,0.3,nt,2.1,-7.5,nt,nt
O=C(C[C@H]1C[C@H]2c3cc(NC(=O)Cc4ccncc4)ccc3O[C@H]2[C@H](CO)O1)NCc1cccnc1,nt,-0.1,nt,nt,nt,nt
CCN1C(=O)CC(C(C)C)N(C2CCCC2)c2nc(Nc3ccc(C(=O)NC4CCN(C)CC4)cc3OC)ncc21 (stereo not drawn),17.7,nt,12.9,nt,nt,nt
Cc1ccc(Nc2c(-c3ccccc3O)nc3ncccn23)cc1,0.9,-0.1,-11.7,-1.7,17.1,53.9*
C[C@@H]1CN([C@@H](C)CO)C(=O)c2cc(C#Cc3cccc(F)c3)cnc2O[C@@H]1CN(C)C(=O)C1CCC1,nt,-0.8,nt,nt,nt,nt
Cn1c(=O)cc(OCC(=O)NC2CCCCC2)c2ccccc21,3.9,nt,22.7,nt,2.8,3.3
O=C(CCCn1c(=S)[nH]c2ccccc2c1=O)N1CCN(c2cccc(Cl)c2)CC1,-5.2,nt,107.2*,-5.1,3.0,-4.7
COc1cc2c3nnc(-c4ccccc4)c-3cn(Cc3ccccc3F)c2cc1OC,nt,96.8*,nt,-9.0,12.2,18.6
O=C(C[C@H]1CC[C@H](NS(=O)(=O)c2ccccc2)[C@H](CO)O1)N1CCc2ccccc2C1,nt,-0.8,nt,nt,nt,nt
NNC(=O)c1ccc2nc(-c3ccc(Br)cc3)cn2c1,116.1*,0.2,9.0,-6.8,-3.9,-9.3
C[C@@H]1CN([C@@H](C)CO)C(=O)c2cc(C#CCN(C)C)cnc2O[C@H]1CN(C)C(=O)c1ccc2c(c1)OCO2,nt,-1.4,nt,nt,nt,nt
O=C(c1ccc(Cl)c(Cl)c1)N(Cc1ccco1)c1ccc(O)cc1,-4.9,nt,54.3*,-3.8,-9.8,-5.8
C[C@H](CO)N1C[C@H](C)[C@H](CN(C)CC2CCCCC2)OCCCC[C@H](C)Oc2ccc(NC(=O)Nc3ccc(F)cc3)cc2C1=O,nt,0.0,nt,nt,nt,nt
CCOc1ccc(/C=C2/SC(=O)NC2=S)cc1,2.2,nt,-8.5,-7.2,-2.5,-1.1
CCN(CC)c1ccc(C(=C2C=CC(=[N+](CC)CC)C=C2)c2ccccc2)cc1,-22.8,-0.1,-11.9,-9.0,38.7*,-44.4
COc1ccc(NC(=O)c2ccc(NC(=O)c3cccs3)cc2)cc1,nt,0.8,nt,-2.3,-10.8,-2.9
NS(=O)(=O)c1ccc(N2N=C(c3ccccc3)CC2c2ccccc2Br)cc1 (stereo not drawn),-0.8,0.0,nt,-5.1,0.7,-0.9
Cc1[nH]nc(-c2ccc(O)c(C)c2O)c1Oc1ccccc1,-1.7,nt,-2.6,-3.9,0.0,79.0*
COc1cc2c3nnc(-c4ccc(F)cc4)c-3cn(Cc3ccccc3F)c2cc1OC,-16.6,114.4*,-2.9,-61.5,13.4,18.6
